{"data": "Published values gathered from unrelated publications", "effect on": "cell growth or viability", "note": "Lines come from different studies, so protocols differ."}
{"SMILES": "Nc1nc2sc(CCc3ccc(C(=O)N[C@@H](CCC(=O)O)C(=O)O)cc3)cc2c(=O)[nH]1", "cell line": "R2/PCFT4", "time": "96 h", "pH": "pH 7.2", "IC50": "> 1 µM"}
{"SMILES": "CC(C)C[C@H](NC(=O)[C@H](Cc1ccccc1)NC(=O)c1cnccn1)B(O)O", "cell line": "Ishikawa", "method": "ATP luminescence", "IC50": "0.0071 µM"}
{"SMILES": "COc1cc(/C=C/C(=O)CC(=O)/C=C/c2ccc(O)c(OC)c2)ccc1O", "cell line": "HUVEC", "method": "MTT", "time": "48 h", "IC50": "10.3 mg/L"}
{"SMILES": "Nc1nc2sc(CCCCCCCc3ccc(C(=O)N[C@@H](CCC(=O)O)C(=O)O)cc3)cc2c(=O)[nH]1", "cell line": "R2/PCFT4", "time": "96 h", "pH": "pH 7.2", "IC50": "> 1 µM"}
{"SMILES": "COc1cc(Nc2nccc(-c3cnn4nc(OC)ccc34)n2)cc(C(F)(F)F)c1", "cell line": "HCC38", "method": "ATP luminescence", "IC50": "0.93 µM"}
{"SMILES": "CO[C@H]1/C=C\\C=C(/C)C(=O)NC2=CC(=O)C(NCCN(C)C)=C(C[C@@H](C)C[C@H](OC)[C@H](O)[C@@H](C)/C=C(\\C)[C@@H]1OC(N)=O)C2=O", "cell line": "HUVEC", "method": "MTT", "IC50": "0.88 µM"}
{"SMILES": "CCCON(Cc1ccc(C(=O)NO)cc1)C(=O)Nc1ccccc1", "cell line": "HAL-01", "method": "ATP luminescence", "time": "72 h", "IC50": "6.65 µM"}
{"SMILES": "Nc1nc2sc(CCCCCc3ccc(C(=O)N[C@@H](CCC(=O)O)C(=O)O)cc3)cc2c(=O)[nH]1", "cell line": "R2/PCFT4", "time": "96 h", "pH": "pH 7.2", "IC50": "> 1 µM"}
{"SMILES": "Nc1ccn([C@@H]2O[C@H](CO)[C@@H](O)C2(F)F)c(=O)n1", "cell line": "HFF-1", "method": "MTT", "IC50": "14.4 µM"}
{"SMILES": "COC1=C2C[C@@H](C)C[C@H](OC)[C@H](O)[C@@H](C)/C=C(\\C)[C@H](OC(N)=O)[C@@H](OC)/C=C\\C=C(/C)C(=O)NC(=CC1=O)C2=O", "cell line": "HUVEC", "method": "MTT", "IC50": "0.041 µM"}
{"SMILES": "OCc1ccc2c(c1C#Cc1ccc(O)cc1)C(c1ccc(O)cc1)(c1ccc(O)cc1)c1cc(O)ccc1-2", "cell line": "HUVEC", "method": "MTT", "time": "48 h", "IC50": "> 50 µM"}
{"SMILES": "COc1cc(-c2ncn(/C=C\\C(=O)OC(C)C)n2)cc(C(F)(F)F)c1", "cell line": "MEG-01", "time": "72 h", "IC50": "0.083 µM"}
{"SMILES": "O=c1[nH]cc(F)c(=O)[nH]1", "cell line": "HUVEC", "method": "MTT", "time": "48 h", "IC50": "> 50 µM"}
{"SMILES": "Cn1cc(-c2ccc3c(c2)ncn3-c2ccc(CC(=O)Nc3cc(C(C)(C)C)on3)cc2)cn1", "cell line": "NIH3T3", "IC50": "0.0344 µM"}
